Experimental data published in ChEMBL document CHEMBL1121814, “Monophenolic 2-(dipropylamino)indans and related compounds: central dopamine-receptor stimulating activity” (1981).
Calls of active or inactive are those of the source.

What was measured:
[1] = tested on: Canis familiaris; assay: Relative rate of administration of compound in dogs; format: functional, Canis lupus familiaris
Method in brief: (§1)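 Four female beagles (8–15 kg) with free access to food and water, not pretreated. Drug was infused iv at constant rate into the cephalic vein. The rate (k0) was set so that vomiting would be expected about 10 min after the start of infusion. The total dose infused at vomiting was recorded. Relative k0 is the compound's k0 divided by the apomorphine k0.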

[2] = organism: Canis familiaris; assay: Emetic activity in dogs given as total dose at which the animal vomits; format: functional, Canis lupus familiaris; method in brief: as §1
[3] = organism: Rattus norvegicus; assay: Estimated dose giving an approximately maximal decrease of the DA synthesis rate; format: functional
Method in brief: (§2)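 Male Sprague–Dawley rats (200–350 g) were reserpinized, then given the drug sc in saline at four to six dose levels. NSD 1015 (100 mg/kg ip) was given 30 min before death to block decarboxylase. DOPA accumulation was measured spectrophotometrically in the limbic system and striatum as an index of DA synthesis rate. ED50 and ED100 were read from separate dose–response curves for each brain area. Experiments ran 9–12 a.m.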

[4] = organism: Rattus norvegicus; assay: Motor activity in reserpinized rats at the biochemical ED50 dose level expressed as accumulation counts per 60 min; format: functional
Method in brief: (§3)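 Male Sprague–Dawley rats (200–350 g) pretreated with reserpine 10 mg/kg ip 6 h beforehand. Drugs in saline given sc at doses matching the biochemical ED50 and ED100 for the DA-synthesis decrease. Each rat was caged singly in a photocell motility meter right after dosing and counts were accumulated over 60 min, testing between 1 and 6 p.m. Means ± SEM, n = 3–4, compared by ANOVA then Student's t test.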

[5] = organism: Rattus norvegicus; assay: Estimated dose giving a half-maximal decrease of the DA synthesis rate in the limbic system of rat brain; format: functional; method in brief: as §2
[6] = organism: Rattus norvegicus; assay: Motor activity in reserpinized rats at the biochemical ED100 dose level expressed as accumulation counts per 60 min; format: functional; method in brief: as §3
[7] = organism: Rattus norvegicus; assay: Estimated dose giving a half-maximal decrease of the DA synthesis rate in the striatum of rat brain; format: functional; method in brief: as §2
[8] = organism: Canis familiaris; assay: Total dose at which the animal vomits; format: functional, Canis lupus familiaris; method in brief: as §1
[9] = tested on: Rattus norvegicus; assay: Estimated dose giving a half-maximal decrease of the DA synthesis rate in the striatum of rat brain; I = Inactive (>45 umol/kg); format: functional, organism-based; method in brief: as §2
[10] = tested on: Rattus norvegicus; assay: Estimated dose giving a half-maximal decrease of the DA synthesis rate in the limbic system of rat brain; I = Inactive (>45 umol/kg); format: functional, organism-based; method in brief: as §2
[11] = tested on: Rattus norvegicus; assay: Estimated dose giving an approximately maximal decrease of the DA synthesis rate; I = Inactive (>45 umol/kg); format: functional, organism-based
Method in brief: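 Male Sprague-Dawley rats (200–350 g) pretreated with reserpine. Compounds dissolved in saline and given sc at four to six dose levels. Aromatic L-amino acid decarboxylase inhibited with NSD 1015 (100 mg/kg ip, 30 min before death). Brain DOPA measured spectrophotometrically as an index of DA synthesis rate. Experiments run 9–12 a.m. Dose read from separate dose–response curves for each brain area.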

[12] = tested on: Canis lupus familiaris; assay: Emetic activity in dogs by constant-rate intravenous infusion was measured

## CCCN(CCC)CC1Cc2cccc(O)c2C1 (centres undefined)
[1]
  rel ko: 9.1
[2]
  TED: 292 nM/kg
[3]
  ED100: 4500 nM/kg
[4]
  Accumulation counts: 25
[5]
  ED50: 0.67 µmol/kg
[6]
  Accumulation counts: 89
[7]
  ED50: 0.96 µmol/kg

## CCCN(CCC)C1Cc2cccc(O)c2C1 (centres undefined)
[3]
  ED100: 350 nM/kg
[4]
  Accumulation counts: 13
[5]
  ED50: 0.059 µmol/kg
[6]
  Accumulation counts: 108
[8]
  TED: 25 nM/kg
[7]
  ED50: 0.063 µmol/kg

## CCCN(CCC)C1CCCc2c(O)cccc2C1 (centres undefined)
[9]
  ED50: inactive
[10]
  ED50: inactive
[11]
  ED100: inactive

## CCCN(CCC)C1Cc2ccc(O)cc2C1 (centres undefined)
[1]
  rel ko: 9.9
[2]
  TED: 247 nM/kg
[3]
  ED100: 6500 nM/kg
[4]
  Accumulation counts: 23
[5]
  ED50: 1.25 µmol/kg
[6]
  Accumulation counts: 89
[7]
  ED50: 1.44 µmol/kg

## CCCN(CCC)C1CCc2c(O)cccc2C1 (centres undefined) [5-OH-DPAT]
[3]
  ED100: 40 nM/kg
[4]
  Accumulation counts: 25
[5]
  ED50: 0.011 µmol/kg
[6]
  Accumulation counts: 76
[8]
  TED: 4.7 nM/kg
[7]
  ED50: 0.009 µmol/kg

## CN1CCc2cccc3c2[C@H]1Cc1ccc(O)c(O)c1-3 [APOMORPHINE]
[12]
  rel ko: 1
[3]
  ED100: 230 nM/kg
[4]
  Accumulation counts: 24
[5]
  ED50: 0.041 µmol/kg
[6]
  Accumulation counts: 64
[8]
  TED: 32.3 nM/kg
[7]
  ED50: 0.044 µmol/kg

## CCCN(CCC)CC1CCc2c(O)cccc2C1 (centres undefined)
[9]
  ED50: inactive
[10]
  ED50: inactive
[11]
  ED100: inactive
